Data on 10 compounds can be found in ChEMBL document CHEMBL1139868, “Synthesis, DNA binding, and Leishmania topoisomerase inhibition activities of a novel series of anthra[1,2-d]imidazole-6,11-dione derivatives” (J Med Chem, 2007).

One may read the inhibition as the change of the read-out against control, counted positive when it falls.

Experiment [1] addresses T1, DNA topoisomerase I (Leishmania donovani donovani) (UniProt Q9NJG8).
T1 sequence (whole entry): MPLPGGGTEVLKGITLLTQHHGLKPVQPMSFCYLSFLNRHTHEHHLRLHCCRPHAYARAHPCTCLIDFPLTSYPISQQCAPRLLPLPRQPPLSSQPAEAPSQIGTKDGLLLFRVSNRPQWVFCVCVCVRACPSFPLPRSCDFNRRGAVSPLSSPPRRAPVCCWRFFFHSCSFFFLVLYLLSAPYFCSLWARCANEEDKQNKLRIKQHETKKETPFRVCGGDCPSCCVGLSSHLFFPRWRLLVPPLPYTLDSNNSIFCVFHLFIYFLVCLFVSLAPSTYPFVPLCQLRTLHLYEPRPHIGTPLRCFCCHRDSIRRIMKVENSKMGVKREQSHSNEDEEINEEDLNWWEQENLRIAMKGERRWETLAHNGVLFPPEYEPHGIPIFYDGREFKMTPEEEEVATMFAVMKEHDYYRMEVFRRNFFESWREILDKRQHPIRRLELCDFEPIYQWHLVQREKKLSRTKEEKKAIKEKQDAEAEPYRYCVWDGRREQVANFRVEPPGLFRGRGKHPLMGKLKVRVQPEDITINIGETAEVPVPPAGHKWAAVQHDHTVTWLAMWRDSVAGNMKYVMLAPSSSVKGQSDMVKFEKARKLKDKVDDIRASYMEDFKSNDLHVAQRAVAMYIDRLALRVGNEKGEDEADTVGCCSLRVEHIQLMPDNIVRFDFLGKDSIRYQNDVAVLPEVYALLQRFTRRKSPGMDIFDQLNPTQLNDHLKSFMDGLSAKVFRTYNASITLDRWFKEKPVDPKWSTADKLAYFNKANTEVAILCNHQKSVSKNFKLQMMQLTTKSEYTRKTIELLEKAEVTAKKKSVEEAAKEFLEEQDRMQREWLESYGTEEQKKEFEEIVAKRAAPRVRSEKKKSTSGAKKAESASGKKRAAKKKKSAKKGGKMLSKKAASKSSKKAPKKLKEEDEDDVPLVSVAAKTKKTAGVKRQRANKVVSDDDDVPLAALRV
In words: Inhibition of Leishmania donovani topoisomerase 1-induced relaxation activity assessed as recovery of supercoiled DNA at 10 uM.

The target of experiment [2] is T1, DNA topoisomerase I (Leishmania donovani donovani). In words: Inhibition of Leishmania donovani topoisomerase 1-induced relaxation activity assessed as recovery of supercoiled DNA at 20 uM.
Experiment [3] has the same target. In words: Inhibition of Leishmania donovani topoisomerase 1-induced relaxation activity assessed as recovery of supercoiled DNA at 50 uM.
A further experiment concerns DNA. In words: Binding affinity to calf thymus double stranded DNA. Format: nucleic-acid assay. As to conditions: Bos taurus. In outline:
(§1)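 UV-vis absorption titration: increasing concentrations of dsDNA (calf thymus DNA, poly[d(A-T)]2 or poly[d(G-C)]2) added to ligand in buffer. Hypochromicity and red-shift of the long-wavelength absorption band were followed. Binding constants were obtained by the half-reciprocal plot method.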

Experiment [4] in a line: Binding affinity to double stranded poly[d[A-T)]2 DNA. As to conditions: Homo sapiens. The method in brief:
as §1

Experiment [5] is described as follows: Binding affinity to double stranded poly[d[G-C)]2 DNA. As to conditions: Homo sapiens. In outline: as §1

For the compound `O=C1c2ccccc2C(=O)c2c1ccc1nc(-c3ccccn3)[nH]c21`, the inhibition in experiment [1] was determined as 9%; in experiment [2], 20%; in experiment [3], 75%.

Turning to `O=C1c2ccccc2C(=O)c2c1ccc1nc(-c3ccc(OCCCn4ccnc4)cc3)[nH]c21`, the Ka in the experiment on DNA was 1.1 10^5/M; in experiment [4], 1.8 10^5/M; in experiment [5], 0.6 10^5/M. For the same compound, the inhibition in experiment [1] came out at 62%; in experiment [2], 77%; in experiment [3] it was 91%.

As to `CC[C@@]1(O)C(=O)OCc2c1cc1n(c2=O)Cc2cc3ccccc3nc2-1`, the inhibition in experiment [1] came out at 39%; in experiment [2] it was 55%; in experiment [3] it was 65%.

As to `O=C1c2ccccc2C(=O)c2c1ccc1nc(-c3ccc(OCCCn4cnnn4)cc3)[nH]c21`, the Ka in the experiment with DNA was 0.5 10^5/M; in experiment [4], 0.5 10^5/M; in experiment [5], 0.3 10^5/M. Moreover, the inhibition in experiment [1] stood at 80%; in experiment [2], 92%; in experiment [3] it was 95%.

Take `CCN(CC)CCCOc1ccc(-c2nc3ccc4c(c3[nH]2)C(=O)c2ccccc2C4=O)cc1`: the Ka in the experiment on DNA is 1.9 10^5/M; in experiment [4], 3.2 10^5/M; in experiment [5] it was 2.3 10^5/M. In addition, the inhibition in experiment [2] stood at 2%; in experiment [3] it was 10%.

For `CN1CCN(CCCOc2ccc(-c3nc4ccc5c(c4[nH]3)C(=O)c3ccccc3C5=O)cc2)CC1`, the Ka in the experiment with DNA is 1 10^5/M; in experiment [4], 2.8 10^5/M; in experiment [5], 1.9 10^5/M. Further, the inhibition in experiment [3] amounted to 10%.

`O=C1c2ccccc2C(=O)c2c1ccc1nc(-c3cccnc3)[nH]c21`: the inhibition was found to be 9% in experiment [1], 15% in experiment [2] and 80% in experiment [3].

As to `O=C1c2ccccc2C(=O)c2c1ccc1nc(-c3ccc(OCCCN4CCOCC4)cc3)[nH]c21`, the figures for the Ka (in the experiment on DNA; in experiment [4]; in experiment [5]) were 0.6 10^5/M, 1.1 10^5/M and 0.5 10^5/M, respectively. In addition, the figures for the inhibition in experiment [1], in experiment [2] and in experiment [3] were 46%, 77% and 92%, respectively.

Take `O=C1c2ccccc2C(=O)c2c1ccc1nc(-c3ccc(OCCCN4CCN(CCO)CC4)cc3)[nH]c21`: the Ka is 1.9 10^5/M with DNA, 3 10^5/M in experiment [4] and 2.2 10^5/M in experiment [5]. Besides, the inhibition in experiment [3] was 5%.

Regarding `CN(C)CCCOc1ccc(-c2nc3ccc4c(c3[nH]2)C(=O)c2ccccc2C4=O)cc1`, the Ka with DNA is 2.1 10^5/M; in experiment [4], 4.1 10^5/M; in experiment [5], 3 10^5/M. In experiment [3], the inhibition was determined as 5%.
